22 compounds from ChEMBL document CHEMBL1221374, “Synthesis, proapoptotic screening, and structure-activity relationships of novel aza-lupane triterpenoids” (Bioorg Med Chem Lett, 2010) can be followed below.

Each structure is given as a SMILES string.

The test system of one assay is SK-MEL-2. The experiment in a line: Cytotoxicity against human SK-MEL-2 cells after 72 hrs by MTS assay. To be noted: SK-MEL-2, 72 h. The format is functional, cell-based. In outline:
(§1)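 Cells (1 × 10^4/well) seeded the evening before. Compounds were taken from 10 mM DMSO stock into growth medium and tested at 2, 10, 25, 50 and 75 µM, four wells each, with DMSO-matched controls. Exposure was 72 h, then MTS reagent for 1.5-4 h at 37 °C, and formazan A490 was read against DMSO-treated cells. IC50 is the mean of four wells from one experiment, or of three experiments where stated.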
In general terms: Formazan colour is commonly taken as a measure of viable cells.

The subject of the next assay is A-375. Description: Cytotoxicity against human A375 cells after 72 hrs by MTS assay. The assay is classed as functional, cell-based. The following applies: A-375, 72 h. In outline: as §1
Another assay concerns Daoy. The experiment in a line: Cytotoxicity against human DaOY cells after 72 hrs by MTS assay. The format is functional, cell-based. The procedure, abridged:
as §1

The nature of assay [1]: Cytotoxicity against human LN229 cells after 72 hrs by MTS assay. The assay is classed as functional, cell-based. To be noted: LN-229, 72 h. The procedure, abridged:
as §1

The test system of another assay is HT-29. The experiment in a line: Cytotoxicity against human HT-29 cells after 72 hrs by MTS assay. The assay is classed as functional, cell-based. To be noted: HT-29, 72 h. In outline:
as §1

The next assay concerns MCF7. Description: Cytotoxicity against human MCF7 cells after 72 hrs by MTS assay. The format is functional, cell-based. The following applies: MCF7, 72 h. The procedure, abridged: as §1
For assay [2], the system named is OVCAR-3. Description: Cytotoxicity against human OVCAR-3 cells after 120 hrs by MTS assay. The following applies: OVCAR-3, 120 h.
Assay [3] deals with OVCAR-3. The experiment in a line: Cytotoxicity against human OVCAR-3 cells after 72 hrs by MTS assay. The assay is classed as functional, cell-based. The following applies: OVCAR-3, 72 h.

What is called IC50 is the midpoint of a concentration-inhibition curve. Read a high IC50 as a need for much substance. For `C=C(CO)[C@@H]1CC[C@]2(CO)CC[C@]3(C)[C@H](CC[C@@H]4[C@@]5(C)CC[C@H](NCc6ccc7c(c6)OCO7)C(C)(C)[C@@H]5CC[C@]43C)[C@@H]12`, the IC50 in the assay on SK-MEL-2 was 17 µM; with A-375, more than 75 µM; in the assay with Daoy it was 16 µM; in assay [1], 73 µM; with HT-29, more than 75 µM; with MCF7, 75 µM. For the same compound, the IC50 in the assay on OVCAR-3 [2] turned out to be 20 µM.
Take `C=C(CO)[C@@H]1CC[C@]2(CO)CC[C@]3(C)[C@H](CC[C@@H]4[C@@]5(C)CC[C@H](NCCc6ccc(O)c(O)c6)C(C)(C)[C@@H]5CC[C@]43C)[C@@H]12`: the IC50 in the assay with SK-MEL-2 worked out at 24 µM; in the assay on A-375, 6 µM; with Daoy, 34 µM; in assay [1], 17 µM; in the assay with OVCAR-3 [3], 18 µM; with HT-29 it was 37 µM. This compound also showed an IC50 in the assay on MCF7 of 31 µM.
`C=C(C)[C@@H]1CC[C@]2(C(=O)O)CC[C@]3(C)[C@H](CC[C@@H]4[C@@]5(C)CC[C@H](O)C(C)(C)[C@@H]5CC[C@]43C)[C@@H]12` [BETULINIC ACID]: the IC50 in the assay with SK-MEL-2 is 7 µM; with A-375, 22 µM; in the assay on Daoy, 11 µM; in assay [1], 29 µM; in the assay with HT-29 it was 31 µM; in the assay on MCF7, 30 µM. Besides, in the assay with OVCAR-3 [2], half-maximal inhibition (IC50) was put at 40 µM.
`C=C(CNCCO)[C@@H]1CC[C@]2(CO)CC[C@]3(C)[C@H](CC[C@@H]4[C@@]5(C)CCC(=O)C(C)(C)[C@@H]5CC[C@]43C)[C@@H]12`: the IC50 was found to be 45 µM in the assay on SK-MEL-2; 10 µM with A-375; 47 µM in the assay on Daoy; 16 µM in assay [1]; 67 µM in the assay on OVCAR-3 [3]; 45 µM in the assay with HT-29. In addition, in the assay with MCF7, the IC50 is 47 µM.
Take `C=C(CNCCc1ccc(O)cc1)[C@@H]1CC[C@]2(CO)CC[C@]3(C)[C@H](CC[C@@H]4[C@@]5(C)CCC(=O)C(C)(C)[C@@H]5CC[C@]43C)[C@@H]12`: the IC50 was 16 µM in the assay on SK-MEL-2; 6 µM in the assay with A-375; 17 µM in the assay with Daoy; 8 µM in assay [1]; 4 µM in the assay on HT-29; 6 µM in the assay on MCF7.
Take `C=C(C)[C@@H]1CC[C@]2(CO)CC[C@]3(C)[C@H](CC[C@@H]4[C@@]5(C)CCC(N)C(C)(C)[C@@H]5CC[C@]43C)[C@@H]12` (stereo partly drawn): the IC50 was 9 µM in the assay with SK-MEL-2; 2 µM in the assay with A-375; 19 µM with Daoy; less than 2 µM in assay [1]; 5 µM with OVCAR-3 [3]; 2 µM in the assay with HT-29. The compound also gave an IC50 with MCF7 of 5 µM.
As for `C=C(C)[C@@H]1CC[C@]2(C(=O)O)CC[C@]3(C)[C@H](CC[C@@H]4[C@@]5(C)CCC(NCCO)C(C)(C)[C@@H]5CC[C@]43C)[C@@H]12` (stereo partly drawn), the IC50 in the assay with SK-MEL-2 was 36 µM; in the assay on A-375 it was 14 µM; with Daoy it was less than 2 µM; in the assay on OVCAR-3 [3], 28 µM; in the assay on HT-29, 16 µM; with MCF7 it was 35 µM.
Take `C=C(CNCCO)[C@@H]1CC[C@]2(CO)CC[C@]3(C)[C@H](CC[C@@H]4[C@@]5(C)CCC(NCCc6ccc(O)c(O)c6)C(C)(C)[C@@H]5CC[C@]43C)[C@@H]12` (stereo partly drawn): the IC50 in the assay on SK-MEL-2 amounted to 5 µM; in the assay with A-375 it was 7 µM; in the assay on Daoy it was 5 µM; in assay [1], 32 µM; with HT-29, 4 µM; in the assay with MCF7 it was 4 µM.
Take `C=C(CO)[C@@H]1CC[C@]2(CO)CC[C@]3(C)[C@H](CC[C@@H]4[C@@]5(C)CC[C@H](N)C(C)(C)[C@@H]5CC[C@]43C)[C@@H]12`: the IC50 in the assay with SK-MEL-2 is 34 µM; in the assay with A-375 it was 6 µM; in the assay with Daoy it was 31 µM; in assay [1], 17 µM; with HT-29, 17 µM; with MCF7, 15 µM. For the same compound, in the assay on OVCAR-3 [2], the IC50 was determined as 14 µM.
As for `C=C(C)[C@@H]1CC[C@]2(CO)CC[C@]3(C)[C@H](CC[C@@H]4[C@@]5(C)CCC(NCCOC)C(C)(C)[C@@H]5CC[C@]43C)[C@@H]12` (stereo partly drawn), the IC50 with SK-MEL-2 was determined as 7 µM; in the assay with A-375, 7 µM; with Daoy, 8 µM; in the assay with HT-29, 19 µM; in the assay on MCF7, 8 µM; in the assay with OVCAR-3 [2], 22 µM.
As for `C=C(CO)[C@@H]1CC[C@]2(CO)CC[C@]3(C)[C@H](CC[C@@H]4[C@@]5(C)CC[C@H](NCCOC)C(C)(C)[C@@H]5CC[C@]43C)[C@@H]12`, the IC50 in the assay with SK-MEL-2 was determined as 38 µM; with A-375 it was 18 µM; in the assay with Daoy, 34 µM; in assay [1], 38 µM; with HT-29 it was 47 µM; in the assay on MCF7, 40 µM. This compound gave an IC50 with OVCAR-3 [2] of 40 µM.
For the compound `C=C(CNCCO)[C@@H]1CC[C@]2(CO)CC[C@]3(C)[C@H](CC[C@@H]4[C@@]5(C)CC[C@H](O)C(C)(C)[C@@H]5CC[C@]43C)[C@@H]12`, the IC50 amounted to 15 µM with SK-MEL-2 and 35 µM in the assay on Daoy.
With `C=C(CO)[C@@H]1CC[C@]2(CO)CC[C@]3(C)[C@H](CC[C@@H]4[C@@]5(C)CC[C@H](NCCc6ccc(O)cc6)C(C)(C)[C@@H]5CC[C@]43C)[C@@H]12`, the IC50 was determined as 38 µM in the assay on SK-MEL-2; 6 µM in the assay on A-375; 32 µM in the assay on Daoy; 17 µM in assay [1]; 21 µM with HT-29; 17 µM with MCF7. The compound also had an IC50 in the assay on OVCAR-3 [2] of 23 µM.
Turning to `C=C(C)[C@@H]1CC[C@]2(CO)CC[C@]3(C)[C@H](CC[C@@H]4[C@@]5(C)CCC(NCCc6ccc(O)cc6)C(C)(C)[C@@H]5CC[C@]43C)[C@@H]12` (stereo partly drawn), the IC50 in the assay with SK-MEL-2 is 2 µM; in the assay on A-375 it was 4 µM; in the assay on Daoy it was less than 2 µM; in assay [1], 8 µM; in the assay on HT-29 it was 2 µM; in the assay on MCF7, 5 µM. In the assay on OVCAR-3 [2], the IC50 came to 5 µM.
With `C=C(C)[C@@H]1CC[C@]2(C(=O)O)CC[C@]3(C)[C@H](CC[C@@H]4[C@@]5(C)CCC(NCc6ccc7c(c6)OCO7)C(C)(C)[C@@H]5CC[C@]43C)[C@@H]12` (stereo partly drawn), the IC50 in the assay with SK-MEL-2 was 29 µM; with A-375, more than 75 µM; in the assay on Daoy, 38 µM; in assay [1], more than 75 µM; with OVCAR-3 [3], more than 75 µM; in the assay with HT-29 it was more than 75 µM. The 50% inhibitory concentration (IC50) in the assay on MCF7 is more than 75 µM.
Take `C=C(CNCCO)[C@@H]1CC[C@]2(CO)CC[C@]3(C)[C@H](CC[C@@H]4[C@@]5(C)CCC(NCCO)C(C)(C)[C@@H]5CC[C@]43C)[C@@H]12` (stereo partly drawn): the IC50 with SK-MEL-2 was found to be 7 µM; with A-375 it was 6 µM; in the assay with Daoy, 13 µM; in assay [1], 16 µM; in the assay with HT-29 it was 2 µM; in the assay with MCF7, 6 µM.
As to `C=C(C)[C@@H]1CC[C@]2(C(=O)O)CC[C@]3(C)[C@H](CC[C@@H]4[C@@]5(C)CCC(N)C(C)(C)[C@@H]5CC[C@]43C)[C@@H]12` (stereo partly drawn), the IC50 stood at 8 µM in the assay on SK-MEL-2, 7 µM in the assay with Daoy and 14 µM in the assay on OVCAR-3 [2].
Turning to `C=C(CNCCc1ccc(O)cc1)[C@@H]1CC[C@]2(CO)CC[C@]3(C)[C@H](CC[C@@H]4[C@@]5(C)CC[C@H](O)C(C)(C)[C@@H]5CC[C@]43C)[C@@H]12`, the IC50 with SK-MEL-2 and in the assay with Daoy was 16 µM throughout.
For `C=C(CNCCO)[C@@H]1CC[C@]2(CO)CC[C@]3(C)[C@H](CC[C@@H]4[C@@]5(C)CCC(NCCOC)C(C)(C)[C@@H]5CC[C@]43C)[C@@H]12` (stereo partly drawn), the IC50 stood at 8 µM in the assay on SK-MEL-2; 4 µM in the assay with A-375; 5 µM with Daoy; 28 µM in assay [1]; 2 µM in the assay with HT-29; 11 µM with MCF7.
Regarding `C=C(C)[C@@H]1CC[C@]2(CO)CC[C@]3(C)[C@H](CC[C@@H]4[C@@]5(C)CCC(NCCc6ccc(O)c(O)c6)C(C)(C)[C@@H]5CC[C@]43C)[C@@H]12` (stereo partly drawn), the IC50 with SK-MEL-2 came to 17 µM; with A-375, 6 µM; in the assay with Daoy, 10 µM; in assay [1], 9 µM; with HT-29, 6 µM; with MCF7, 17 µM. In the assay on OVCAR-3 [2], this compound had an IC50 of 4 µM.
Turning to `C=C(C)[C@@H]1CC[C@]2(C(=O)O)CC[C@]3(C)[C@H](CC[C@@H]4[C@@]5(C)CCC(NCCc6ccc(O)c(O)c6)C(C)(C)[C@@H]5CC[C@]43C)[C@@H]12` (stereo partly drawn), the IC50 with SK-MEL-2 turned out to be 19 µM; with Daoy it was 30 µM; in assay [1], 29 µM; in the assay on OVCAR-3 [3], 22 µM; in the assay with HT-29 it was 65 µM; in the assay on MCF7, 37 µM.
For `C=C(CNCCO)[C@@H]1CC[C@]2(CO)CC[C@]3(C)[C@H](CC[C@@H]4[C@@]5(C)CCC(NCc6ccc7c(c6)OCO7)C(C)(C)[C@@H]5CC[C@]43C)[C@@H]12` (stereo partly drawn), the IC50 turned out to be 4 µM in the assay with SK-MEL-2; 5 µM in the assay with A-375; 13 µM with Daoy; 32 µM in assay [1]; 5 µM in the assay on HT-29; 13 µM with MCF7. For the same compound, in the assay with OVCAR-3 [2], the IC50 stood at 64 µM.
